The source of these data is ChEMBL document CHEMBL4011629, “New Disubstituted Quindoline Derivatives Inhibiting Burkitt's Lymphoma Cell Proliferation by Impeding c-MYC Transcription” (J Med Chem, 2017).

Data set [1] relates to Raji. The data set is described as follows: Cell cycle arrest in human Raji cells assessed as accumulation at G2/M phase after 6 hrs by propidium iodide staining based flow cytometry (reference value: 24.4%). The class given is functional. On the technique in general: In flow cytometry, cells or beads pass a laser one at a time.
The species entered for data set [2] is Homo sapiens. In words: Effect on c-Myc DNA translocated chromosome product in human CA46 cells assessed as decrease in amplification of exon-2 up to 4 uM after 12 hrs by RT-PCR method. In kind it is cell-based. An outline of the steps: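 RAJI cells, which retain NHE III1, and CA46 cells, which lack NHE III1 and the P1/P2 promoters, were exposed to graded compound concentrations for 12 h. Total RNA (2 μg) was reverse-transcribed with oligo dT18 and M-MLV. c-MYC exons 1 and 2, NM23-H2 and β-actin were amplified by real-time PCR against untreated cells. Three repeats were done; two-tailed unpaired t-test.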

Data set [3] is described as follows: Inhibition of NM23-H2 binding to 5'-biotin labeled c-Myc Pu27 G-quadruplex DNA (unknown origin) […] by ELISA. An outline of the steps: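 Biotin-Pu27 at 100 nM in 10 mM Tris-HCl pH 7.4 with 100 mM KCl was annealed and captured on streptavidin plates. Compound (serial halving from 50 μM in 3% BSA blocking buffer) was preincubated with 250 nM NM23-H2 for 1 h at 25 °C, then added to the DNA at 4 °C overnight. Bound protein was detected with anti-NM23-H2, an HRP secondary and TMB, read at A450; three replicates, DMSO control.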

The subject of data set [4] is Raji. The data set is described as follows: Induction of apoptosis in human Raji cells assessed as early apoptotic cells at 0.5 uM after 48 hrs by Annexin V-FITC/propidium iodide staining based flow cytometry (reference value: 1.8%). In kind it is functional. A digest of the protocol:
(§1)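 RAJI cells exposed to compound or control medium for 12 or 48 h were washed in PBS and resuspended in binding buffer. They were stained with FITC annexin V and PI for 15 min in the dark, and fluorescence was measured by flow cytometry.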

The species named for data set [5] is Homo sapiens. The data set is described as follows: Stabilization of c-Myc G-quadruplex DNA in human Raji cells assessed as downregulation of c-Myc mRNA level at 2 uM after 12 hrs by RT-PCR method relative to control. The class given is cell-based. An outline of the steps: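 RAJI, CCRF-CEM and U266B1 grown in RPMI 1640 with 10% fetal calf serum at 37 °C, plated at 1 × 10^6 cells/well overnight, then treated 12 h with 4, 2, 1 or 0.5 μM (DMSO control). RNA (2 μg) reverse-transcribed with oligo dT18/M-MLV; c-MYC, NM23-H2 and β-actin amplified by real-time PCR, checked on 1.5% agarose.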

Data set [6] relates to Raji. In words: Cell cycle arrest in human Raji cells assessed as accumulation at G2/M phase after 48 hrs by propidium iodide staining based flow cytometry (reference value: 24.4%). The class given is functional.
A short description of data set [7]: Inhibition of NM23-H2 binding to 5'-FAM labeled c-Myc Pu27 G-quadruplex DNA (unknown origin) at 10 uM preincubated for 1 hr followed by NM23-H2 addition by electrophoretic mobility shift assay relative to control. A digest of the protocol:
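Annealed labeled Pu27 (1.5 μM) preincubated 1 h at 25 °C with 10 μM ligand or 5% DMSO. Recombinant His-tagged NM23-H2 (0.5 μM, E. coli BL21, nickel-purified) then added for 1 h at 37 °C. Complexes resolved on 5% native polyacrylamide gel in 0.5× TBE at 4 °C. Inhibition taken as loss of complex band intensity versus no-compound band set at 100%. Run three times.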
Background: A gel shift assay detects complexes by their altered migration in electrophoresis.

For data set [8], the species on record is Homo sapiens. The data set is described as follows: Stabilization of c-Myc G-quadruplex DNA in human CA46 cells assessed as decrease in amplification of exon-1 up to 4 uM after 12 hrs by RT-PCR method. In kind it is cell-based. A digest of the protocol:
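Exon-specific assay: RAJI and CA46 cells exposed to various ligand concentrations for 12 h; total RNA (2 μg) reverse-transcribed with oligo dT18 and M-MLV (42 °C 1 h). c-MYC exon 1 and exon 2, NM23-H2 and β-actin amplified by real-time PCR, products run on 1% agarose; untreated cells as control; three repeats, two-tailed unpaired t test.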

A short description of data set [9]: Inhibition of NM23-H2 binding to 5'-FAM labeled c-Myc Pu27 G-quadruplex DNA (unknown origin) preincubated for 1 hr followed by NM23-H2 addition by electrophoretic mobility shift assay. A digest of the protocol:
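Annealed labelled Pu27 (1.5 μM) was preincubated with 10 μM agent or 5% DMSO for 1 h at 25 °C. […] Complexes were resolved on 5% native PAGE in 0.5× TBE at 4 °C, 150 V. Inhibition was taken against the no-compound complex band (set as 100%); three runs, Hill-fit IC50.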

The test system of data set [10] is Raji. The data set is described as follows: Induction of apoptosis in human Raji cells assessed as upregulation of cleaved caspase-9 expression up to 4 uM after 12 hrs by Western blot method. In kind it is functional, cell-based. An outline of the steps:
(§2)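 After compound exposure (12 h for cell-cycle and apoptosis markers), RAJI cells were lysed in 1% NP-40 buffer. Protein at 50 μg per lane was run on 3–12% SDS-PAGE and transferred to nitrocellulose. Blots were probed with primary antibodies (GAPDH as loading reference) and detected with an HRP secondary and enhanced chemiluminescence.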
(In general: A western blot detects proteins with antibodies after separation by electrophoresis.)

In data set [11] the test system is Raji. In words: Effect on NM23-H2 protein expression in human Raji cells up to 4 uM up to 48 hrs by Western blot method. In kind it is functional, cell-based. An outline of the steps: as §2
For data set [12], the system named is Raji. The data set is described as follows: Cell cycle arrest in human Raji cells assessed as accumulation at S phase after 24 hrs by propidium iodide staining based flow cytometry (reference value: 32.2%). The class given is functional.
Data set [13] in a line: Stabilization of c-Myc Pu27 G-quadruplex DNA (unknown origin) assessed as induction of parallel G-quadruplex formation in absence of K+ ions by CD spectroscopic analysis. A digest of the protocol:
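CD spectra: Pu27 at 5 μM in 10 mM Tris-HCl pH 7.4 without or with 100 mM KCl, annealed 95 °C 5 min, slow-cooled, kept at 4 °C overnight, with ligand. Scanned 230–400 in a 4 mm quartz cuvette, 1 nm bandwidth and step, 0.5 s/point; buffer baseline subtracted.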

A short description of data set [14]: Binding affinity to 5'-FAM labeled c-Myc Pu27 G-quadruplex DNA (unknown origin) in presence of K+ ions by MST analysis. A digest of the protocol:
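The DNA was annealed at 95 °C for 5 min, slowly cooled and held at 4 °C overnight. Ligand was run as a 12-point series, 0–20 μM for Pu27 and up to 200 μM for duplex. MST was measured, and KD was fitted to a Hill model from three replicates.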

In data set [15] the test system is Mus musculus. In words: Toxicity in NOD/SCID nude mouse xenografted with human Raji cells assessed as reduction in viscera weight at 15 to 30 mg/kg, ip administered once daily for 2 weeks measured every day during compound dosing. The class given is organism-based. Particulars: in vivo, 336 h. A digest of the protocol: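 NOD/SCID mice implanted subcutaneously in the underarm with 5 × 10^6 RAJI cells in 100 μL RPMI 1640 with 10% serum; tumours grown about 1 week, then mice randomized. Body weight recorded daily; organ weights taken at end.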

The nature of data set [16]: Drug uptake in human Raji cells at 1 uM after 6 hrs. The class given is ADME, cell-based.
In data set [17] the test system is Raji. The data set is described as follows: Induction of apoptosis in human Raji cells assessed as early apoptotic cells at 0.5 uM after 12 hrs by Annexin V-FITC/propidium iodide staining based flow cytometry (reference value: 2.3%). In kind it is functional. An outline of the steps: as §1
Data set [18] relates to Raji. The data set is described as follows: Induction of apoptosis in human Raji cells assessed as late apoptotic cells at 0.5 uM after 12 hrs by Annexin V-FITC/propidium iodide staining based flow cytometry relative to control. In kind it is functional. A digest of the protocol: as §1

Activity calls are given as the source filed them. No cut-off for these calls is given here.

Take `CN(C)CCCNc1c2ccccc2nc2c1oc1ccc(OCC3CCN(C)CC3)cc12`: the Activity was 26.8% in data set [1]; 12.2% in data set [4]; more than 80% in data set [5]; 16.6% in data set [6]; 19.4% in [12]; “Non-Toxic” in data set [15]. For the same compound, the figures for the Activity in data set [17] and in [18] were 4.6% and 0.2%, respectively. Moreover, the outcome in [2] and in data set [11] was inactive. Besides, the inhibition entry in data set [3] was “Dose-dependent effect”; in data set [7], more than 80%. Further, the outcome in data set [8], in data set [10] and in data set [13] was Active. In addition, in data set [9], the IC50 was determined as 1560 nM. Moreover, the Kd in data set [14] came to 1300 nM. Also, the Drug uptake entry in [16] is reported as “Active”.

By inhibition is commonly meant how much of the control response was suppressed. The IC50 is the midpoint of a concentration-inhibition curve. Broadly, the Kd is the constant that tells how readily two partners part at equilibrium.
